# Only some compounds are listed: those with a hit (about 3.8% of all), similar ones and a draw of the others.
# KCNK3 inh = human KCNK3 channel inhibition, primary screen; O14649; CHO-KCNK3 thallium flux, FluxOR fluorescence; active compounds read low; B-score at 10 µM; 340,000 compounds, 0.84% hits; AID 602410;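 active = B-score under library mean minus 4 SD, starting fluorescence ratio at most library mean plus 5 SD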;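 note: more negative B-score means stronger inhibition of thallium flux through KCNK3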
# KCNQ1 inh = blocks the human KCNQ1 potassium channel; B-score at 10 µM; 310,000 compounds, 1.3% hits; CHO-K1 KCNQ1, FluxOR thallium flux fluorescence; active compounds read high; AID 2642;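 active = compounds whose thallium flux B-score, printed positive for inhibition, exceeds three library SD while starting fluorescence stays within three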;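 note: channel opened by potassium depolarization with thallium stimulus after 20 min compound exposure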
# Kir21 block = inhibitors of mouse Kir2.1 inward-rectifier potassium channel. P35561. HEK293-Kir2.1, FluxOR thallium flux fluorescence; active compounds read low. B-score at 10 µM. 310,000 compounds, 0.85% hits;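 active = fluorescence ratio B-score at or below minus 3 SD of library scores, with starting-brightness B-score within 2 SD, cut at about -4.2 in these data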;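 note: channel flux triggered by added potassium and thallium sulfate stimulus; B-score of peak minus minimum fluorescence over baseline after thallium stimulus; more negative B-score means stronger Kir2.1 block with less thallium influx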
# Target sequence (P35561 whole entry, looked up): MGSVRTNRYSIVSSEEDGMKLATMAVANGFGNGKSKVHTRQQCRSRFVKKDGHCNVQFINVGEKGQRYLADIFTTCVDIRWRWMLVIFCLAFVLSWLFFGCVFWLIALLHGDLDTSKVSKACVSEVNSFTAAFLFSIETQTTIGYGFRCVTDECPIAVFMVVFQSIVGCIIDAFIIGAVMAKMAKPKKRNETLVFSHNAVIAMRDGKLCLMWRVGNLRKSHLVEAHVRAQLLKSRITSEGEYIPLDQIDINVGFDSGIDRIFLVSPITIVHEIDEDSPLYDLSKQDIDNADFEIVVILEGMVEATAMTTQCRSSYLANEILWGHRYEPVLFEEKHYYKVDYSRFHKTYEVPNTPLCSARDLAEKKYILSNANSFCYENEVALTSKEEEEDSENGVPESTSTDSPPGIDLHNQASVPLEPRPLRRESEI
# KCNQ1 pot = potentiates or activates the human KCNQ1 potassium channel | P51787 | CHO-K1 KCNQ1, thallium flux FluxOR fluorescence; active compounds read high | B-score at 10 µM | 310,000 compounds, 0.35% hits | AID 2648;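 active = fluorescence ratio B-score, a plate-corrected score, at least three library SD, with initial intensity B-score within 5 SD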
#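 Assay system: CHO-K1 cells stably expressing KCNQ1. Medium: assay buffer for compound exposure, DMSO matched across wells. Timing: 37 °C overnight plating, 90-min dark dye load, 20-min compound pretreatment. Signal: kinetic FluxOR fluorescence, 10 s baseline plus 110 s post-stimulus.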
# KCNK9 block = inhibitors of human KCNK9 two-pore domain potassium channel | AID 488922 | B-score at 10 µM | 310,000 compounds, 1.2% hits | HEK293 KCNK9, FluxOR thallium flux fluorescence; active compounds read low | Q9NPC2;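 active = ratio B-score over 3 SD below the library mean, with starting fluorescence within 5 SD of its mean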;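 note: negative B-score means less thallium flux so channel inhibition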
# Target sequence (Q9NPC2 whole entry, looked up, the tested form may be a part): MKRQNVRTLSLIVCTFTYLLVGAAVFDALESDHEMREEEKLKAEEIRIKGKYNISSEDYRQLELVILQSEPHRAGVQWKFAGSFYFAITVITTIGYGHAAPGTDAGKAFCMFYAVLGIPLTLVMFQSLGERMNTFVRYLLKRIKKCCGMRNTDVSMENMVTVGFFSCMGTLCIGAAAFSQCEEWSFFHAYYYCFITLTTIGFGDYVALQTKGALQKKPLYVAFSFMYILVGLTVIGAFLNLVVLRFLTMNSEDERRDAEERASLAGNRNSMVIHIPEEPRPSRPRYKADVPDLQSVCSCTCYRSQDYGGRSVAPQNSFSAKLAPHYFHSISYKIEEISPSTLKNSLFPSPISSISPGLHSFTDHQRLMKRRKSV
# hERG rescue = shields human hERG channel from block by proarrhythmic agents. Q12809. CHO-hERG, FluxOR thallium flux, dofetilide IC70 present. activation (rescue from dofetilide block), less the hit threshold, % at 10 µM. 310,000 compounds, 0.51% hits. AID 1511;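 active = activation above the mean of controls blocked by dofetilide plus 5 SD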;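 note: thallium influx through hERG after potassium depolarization seen as dye fluorescence rise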
# KCNQ1 inh valid = confirmation of human KCNQ1 potassium channel inhibitors | inhibition, % at 10 µM | KCNQ1 cell line, FluxOR thallium flux fluorescence | 1,600 compounds, 93% hits | shares compounds with KCNQ1 inh | AID 588353;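 active = primary screen active, with duplicate mean exceeding buffer control mean plus 3 SD of buffer wells, cut at about 28% in these data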
# CHO KCNQ1 ctr = KCNQ1 inhibitor counter-screen hit in parental CHO cells; shares compounds with KCNQ1 inh; parental CHO-K1, FluxOR thallium flux fluorescence ratio; active compounds read low; zero means no signal rise above baseline; fluorescence ratio (Tl flux) at 10 µM; 1,600 compounds, 21% hits;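 active = mean of duplicate thallium-flux fluorescence ratios in parental host cells more than 5 SD below the buffer control mean, cut at about 0.38 in these data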;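 note: ratio is peak minus minimum fluorescence divided by baseline fluorescence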
# KCNQ1 APC inh = confirmation of human KCNQ1 potassium channel inhibitors by electrophysiology | shares compounds with KCNQ1 inh | KCNQ1-CHO cells, automated patch clamp current | calls only at 10 µM | 490 compounds, 20% hits;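 active = KCNQ1 current drop exceeding 3 SD of negative control wells, seen in both duplicate runs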;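 note: steady state current during a 2 s step from -80 to +40 mV; negative values mean current inhibition and positive values mean potentiation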
# KCNQ2 spec = KCNQ1 inhibitor that also blocks rat KCNQ2 channel | inhibition, % at 10 µM | shares compounds with KCNQ1 inh | 1,600 compounds, 71% hits | KCNQ2 cells, FluxOR thallium flux fluorescence | AID 651746;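 active = mean percent inhibition of the KCNQ2 thallium signal more than 5 SD above the buffer-only control wells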;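 note: KCNQ2 expressed in CHO cells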
# KCNQ1 KCNE1 spec = KCNQ1 inhibitor that also blocks human KCNQ1/KCNE1 channel; KCNQ1/KCNE1 cells, FluxOR thallium flux fluorescence; AID 652147; 1,600 compounds, 77% hits; shares compounds with KCNQ1 inh; inhibition, % at 10 µM;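 active = mean percent inhibition of duplicate wells above the buffer-only control mean plus 3 SD of those controls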
# KCNK9 inh conf = human KCNK9 inhibitor confirmation; shares compounds with KCNK9 block; HEK293 KCNK9 cells, FluxOR thallium flux fluorescence; inhibition, % at 10 µM; 4,900 compounds, 43% hits; AID 492992;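 active = thallium signal inhibited by more than 5 SD of the compound-free buffer control wells, on both duplicate plates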
# Kir2-1 spec = tests whether KCNK9 modulators also affect mouse Kir2.1. 4,900 compounds, 4% hits. inhibition, % at 10 µM. shares compounds with KCNK9 block. Kir2.1 cells, FluxOR thallium flux fluorescence;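 active = thallium signal drop more than 5 SD beyond the mean of the no-compound control wells, seen in both duplicate plates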;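 note: signal is fluorescence rise after thallium addition divided by baseline fluorescence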
# HEK293 Tl ctr = second check of KCNK9 modulator effects in non-induced HEK293 cells; shares compounds with KCNK9 block; FluxOR thallium flux; inhibition, % at 10 µM; 4,900 compounds, 40% hits; AID 492997;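 active = thallium signal drop beyond 5 SD of the untreated control mean, on both duplicate plates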
# KCNK3 inh conf = confirmation of human KCNK3 two-pore domain potassium channel inhibitors. shares compounds with KCNK3 inh. CHO-KCNK3 thallium flux, FluxOR fluorescence; 0% buffer, 100% carvedilol maximal block. ratio percent of control, % at 10 µM. 2,400 compounds, 99% hits;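 active = ratio percent of control, averaged over triplicates, above buffer control mean plus 5 SD, cut at about 64% in these data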;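 note: ratio is the fluorescence rise from min to max over baseline after thallium stimulus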
# KCNK3 uninduced = activity in cells without induced KCNK3 expression. AID 651747. 2,400 compounds, 40% hits. non-induced KCNK3 parental cells, FluxOR thallium flux; active compounds read low. shares compounds with KCNK3 inh. thallium flux ratio (lower = more inhibition) at 10 µM;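 active = thallium flux ratio, averaged over three wells, more than 5 SD below the buffer control mean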;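 note: host cells are CHO cells without KCNK3 induction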
# Numbers stand for hits; i = inactive; nt = no result given; + = active, no number.
SMILES,KCNK3 inh,KCNQ1 inh,Kir21 block,KCNQ1 pot,KCNK9 block,hERG rescue,KCNQ1 inh valid,CHO KCNQ1 ctr,KCNQ2 spec,KCNQ1 KCNE1 spec,KCNK3 inh conf,KCNK3 uninduced,others
O=c1[nH]c(NCCO)nc2c1C1(CCCC1)Cc1ccccc1-2,i,i,i,i,i,i,nt,nt,nt,nt,nt,nt,
S=C(NCc1ccccc1)NC1CCCc2ccccc21 (centres undefined),-13.4,8,-6.22,i,i,i,i,i,66.0%,i,112.0,i,
FC(F)Sc1ccc(NC(=S)NC2CCCCC2)cc1,-10.3,10,i,i,i,i,77.5,i,i,36.0%,104.0,i,
COc1ccc(Cl)cc1NC(=O)CN(C)CC(=O)Nc1ccc(C)cc1Br,i,i,i,i,i,i,nt,nt,nt,nt,nt,nt,
N#CC1=C(N)NC(SCc2ccc(Br)cc2)=C(C#N)C12CCCCC2,-11.7,18,i,i,-6.84,i,139.5,0.307,114.7%,159.0%,125.7,0.129,
CCOC(=O)c1c(CSC(=N)N)n(C)c2cc(Br)c(OC(C)=O)cc12,-8.79,8,i,i,i,i,43.0,i,60.0%,78.5%,117.3,0.136,
CCCn1c(=O)c(C(=O)NCCc2ccc(OC)c(OC)c2)c(O)c2ccccc21,-10.6,9,i,i,i,i,79.5,i,101.3%,63.0%,107.0,0.159,
Cn1c(=O)c(C(=O)NCc2ccccc2)c(O)c2ccccc21,i,i,i,i,i,i,nt,nt,nt,nt,nt,nt,
CCn1c(=O)n(CC)c2cc(N3CCCC3)c(NC(=O)c3cc(Cl)ccc3OC)cc21,i,i,i,i,i,i,nt,nt,nt,nt,nt,nt,
O=C(NN1C(=O)c2ccccc2C1=O)C1C2CCCCC21 (centres undefined),i,i,i,i,i,i,nt,nt,nt,nt,nt,nt,KCNK9 inh conf=i;Kir2-1 spec=i;HEK293 Tl ctr=i
COc1ccc(C(=O)C2CCCN(C(=O)c3noc4c3CCCC4)C2)cc1F (centres undefined),i,i,i,i,i,i,nt,nt,nt,nt,nt,nt,KCNK9 inh conf=i;Kir2-1 spec=i;HEK293 Tl ctr=i
Cc1cc(-c2ccc(C(C)C)c(S(=O)(=O)N3CCOc4ccccc43)c2)on1,-11.5,7,i,i,-6.66,i,96.0,i,82.7%,107.0%,110.7,i,KCNQ1 APC inh=i
CC1=NN(c2ccc(C(=O)O)cc2)C(=O)/C1=C/c1ccc(-c2ccccc2F)o1,i,i,i,i,i,i,nt,nt,nt,nt,nt,nt,KCNK9 inh conf=i;Kir2-1 spec=i;HEK293 Tl ctr=i
CC(C)=CCc1c(O)cc(O)c2c1OC(c1ccc(O)cc1)CC2=O (centres undefined),-14.9,9,-6.39,i,-11.9,i,130.5,0.345,107.7%,+,138.7,0.109,KCNK9 inh conf=48.5%;Kir2-1 spec=i;HEK293 Tl ctr=i
COC(=O)c1ccc(NC(=S)NC2CCc3ccccc32)cc1 (centres undefined),-8.79,7,i,i,i,i,67.5,i,64.7%,57.5%,93.3,i,
CCn1c(SCC(=O)NC2CC2)nnc1-c1ccc(C)cc1,i,i,i,i,i,i,nt,nt,nt,nt,nt,nt,
CCN(c1ccccc1)c1nc(C#N)nc(N(CC)c2ccccc2)n1,-11,7,i,i,i,i,105.5,0.367,112.3%,80.0%,102.0,i,KCNK9 inh conf=i;Kir2-1 spec=i;HEK293 Tl ctr=i
Cc1cccc(-c2cc(C(=O)Nc3cccnc3)c3ccccc3n2)c1,-8.86,9,i,i,i,i,124.5,0.373,135.7%,159.0%,125.3,0.101,
O=C(NC(=S)NNC(=O)c1ccc(Cl)cc1Cl)c1cccnc1,i,i,i,i,i,i,nt,nt,nt,nt,nt,nt,
Cc1ccnc(NC(=O)C23CC4CC(CC(C4)C2)C3)c1,i,i,i,i,i,i,nt,nt,nt,nt,nt,nt,KCNK9 inh conf=i;Kir2-1 spec=i;HEK293 Tl ctr=i
CCc1cc(=S)n2c([nH]c3ccccc32)c1C#N,-9.35,11,i,i,i,i,102.5,i,112.0%,81.5%,137.3,0.0573,KCNQ1 APC inh=i
COc1ccc(NC(=O)c2sc3nc(C)nc(N4CCN(c5ccccn5)CC4)c3c2C)cc1Cl,-12.3,9,i,i,i,i,97.5,i,88.0%,105.0%,118.0,0.154,KCNQ1 APC inh=i
COc1ccc(CCNC(=O)c2cc3c(=O)n(C)c4ccccc4c3n2C)c(OC)c1,i,i,i,i,i,i,nt,nt,nt,nt,nt,nt,KCNK9 inh conf=i;Kir2-1 spec=i;HEK293 Tl ctr=i
Cc1onc(-c2ccccc2)c1C(=O)OCCOc1cccc(Cl)c1,-14.2,7,i,i,i,i,85.5,i,86.3%,150.5%,90.3,i,
CCCCNC(=S)Nc1ccc(Oc2ccccc2)cc1,-9.72,6,i,i,-7.45,i,39.0,i,i,67.5%,95.7,i,
COc1ccc(NC(=O)c2ccccc2OCc2ccc(F)cc2)c(OC)c1,-10.9,8,i,i,-12.1,i,75.5,i,84.7%,108.0%,108.3,i,KCNK9 inh conf=72.5%;Kir2-1 spec=i;HEK293 Tl ctr=32.5%
CC1CN(C(=O)COc2ccc3ccccc3c2)CC(C)O1 (centres undefined),i,nt,nt,nt,nt,nt,nt,nt,nt,nt,nt,nt,
CCN(CC)c1ccc(NC(=O)c2ccc(S(=O)(=O)N3CCOCC3)cc2)cc1,i,nt,nt,nt,nt,nt,nt,nt,nt,nt,nt,nt,
CCOc1ccc(-c2c(C(=O)N/N=C/c3cccnc3)nnn2-c2nonc2N)cc1,i,i,i,i,i,i,nt,nt,nt,nt,nt,nt,
CN(C)S(=O)(=O)c1cccc(COC(=O)c2ccc(Cl)cc2O)c1,-9.51,7,i,i,-8.31,i,121.0,i,96.3%,117.0%,130.7,i,KCNQ1 APC inh=i;KCNK9 inh conf=49.5%;Kir2-1 spec=i;HEK293 Tl ctr=26.5%

# Source: PubChem (Johns Hopkins Ion Channel Center)
